# Screening data deposited in PubChem by several laboratories.
# Rce1 inh = yeast Ras-converting enzyme inhibition; AID 2563; yeast membranes, quenched prenylated peptide cleavage fluorescence; 0.27% of 290,000 active; Q03530; calls only;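 active means fall in fluorescence gain of 50% or more versus controls, with final raw signal at or below 3038400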;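 further: plate controls were neutral control wells for no effect and wells lacking membranes for full effect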
# Target sequence (Q03530 whole entry, looked up): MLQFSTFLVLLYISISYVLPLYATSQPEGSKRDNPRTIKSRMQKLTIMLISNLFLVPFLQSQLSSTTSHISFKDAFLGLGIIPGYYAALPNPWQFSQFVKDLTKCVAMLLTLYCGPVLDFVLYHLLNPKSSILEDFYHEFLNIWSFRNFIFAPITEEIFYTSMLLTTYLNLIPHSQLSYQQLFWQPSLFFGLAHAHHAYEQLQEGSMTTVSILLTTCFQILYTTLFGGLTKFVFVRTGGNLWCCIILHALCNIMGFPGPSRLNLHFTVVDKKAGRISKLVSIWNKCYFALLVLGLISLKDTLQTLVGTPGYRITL
# CR mimetic SO = caloric restriction mimetics inhibiting age-related superoxide in yeast. S. cerevisiae aged cells, superoxide DHE fluorescence; stronger effect = lower value. superoxide response (% of plate mean), % at 10 µM. 0.18% of 330,000 active;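 active means superoxide response under a set limit, about three screen SD below normal, cut at about 65% in these data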;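 further: yeast aged for seven days with compound at 30 °C before DHE staining; 100% = average MFI of all compound-treated wells on the plate with controls excluded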
# V-ATPase pH = alters yeast V-ATPase proton transport; S. cerevisiae, pHLuorin cytosolic pH fluorescence; 0.37% of 350,000 active; AID 504577; response, % at 10 µM; in the data active means response mostly above about 7.3%, no sharp cut-off; inactive means mostly below about 5.4%; further: actives read high
# MIN6 prolif = induces beta-cell replication in MIN6 cells. proliferation, % at 10 µM. MIN6 cells proliferation, ATPlite luminescence, 48 h; cells starved in 0.2% serum; 100% = growth in 10% serum. 0.29% of 330,000 active;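 active means compounds whose signal lies at least 3.5 SD above the mean of all wells on their plate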;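 further: 0% = DMSO-treated cells in low-serum medium and 100% = 10% serum control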
# KLK7 zymogen act = activators of human kallikrein-7 zymogen; purified proKLK7, EDANS-DABCYL substrate fluorescence; 100% is mature enzyme control, 0% vehicle; activation, % at 7 µM; 0.9% of 370,000 active; AID 652039;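 active means activation above the mean of all tested compounds plus 3 SD, computed per campaign excluding outliers beyond control limits, cut at about 13% in these data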
# Target sequence (P49862 whole entry, looked up): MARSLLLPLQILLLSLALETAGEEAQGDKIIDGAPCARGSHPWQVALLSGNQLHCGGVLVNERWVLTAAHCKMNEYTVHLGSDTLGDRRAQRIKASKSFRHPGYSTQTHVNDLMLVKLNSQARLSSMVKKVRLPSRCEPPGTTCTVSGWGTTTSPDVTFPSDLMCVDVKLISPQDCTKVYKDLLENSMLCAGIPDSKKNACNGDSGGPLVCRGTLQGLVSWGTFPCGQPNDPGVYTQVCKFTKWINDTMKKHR
# T cell HTS = T cell immune modulators affecting CD8 T cell-vesicle binding; 2C CD8+ T cell-vesicle binding, flow cytometry; stronger effect = lower value; response (vesicle binding), % at 7 µM; 0.068% of 330,000 active; AID 2052;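 active means response, share of CD8 T cells binding vesicles, and their 90th percentile fluorescence all below set limits, cut at about 80% in these data, passing the limit was not always enough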;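 further: values below 100% mean blocked vesicle binding to the CD8+ T cells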
#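 Read-out – percent CD8+ FL2 mean versus row control · System – murine 2C transgenic CD8+ T lymphocytes · Times – 1.5 h cell–vesicle binding at 37 °C, then 20 min icy labelling · Control set – naked vesicles low, QL9 vesicles with vehicle high · Detection – cytometric PE anti-B7-1 and Alexa647 anti-CD8 signals after 1% paraformaldehyde fixation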
# KLK7 act conf = confirmation of human kallikrein-7 zymogen activators. purified proKLK7, EDANS-DABCYL substrate fluorescence; scaled: vehicle 0, mature enzyme 100. activation, % at 7 µM. shares compounds with KLK7 zymogen act. 68% of 3,200 active;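 active means activation, as change over the incubation, above the mean of all tested compounds plus 3 SD, cut at about 13% in these data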
# EDANS interfere = fluorescence interference counter-screen for KLK7 activators | activation, % at 7 µM | EDANS-DABCYL substrate fluorescence interference, no enzyme, 4 h; solvent 0%, active enzyme control 100% | shares compounds with KLK7 zymogen act | 80% of 3,200 active;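 active means activation above the all-compound mean plus 3 SD, ignoring values outside control-based bounds, cut at about 4.8% in these data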;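 further: value is the 4 h activation minus the activation read at time zero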
# EDANS interf = counter-screen for kallikrein-7 activators: EDANS-DABCYL interference, dose response | shares compounds with KLK7 zymogen act | EDANS-DABCYL peptide fluorescence interference, no enzyme | EC50, µM | 20% of 250 active;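 active means compounds that raise the fluorescence signal in this interference counterscreen, with EC50 at or below 10 µM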;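 further: intact quenched peptide substrate alone read at 355 nm excitation and 520 nm emission; signal is fluorescence gain from T0 to T4 after four hours at room temperature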
# Starred values were filed as active, the others as inactive; i = inactive; ? = inconclusive; . = no result given. Compounds with a hit are over-represented: about 1.9% of the library has one in this group of screens.
SMILES,Rce1 inh,CR mimetic SO,V-ATPase pH,MIN6 prolif,KLK7 zymogen act,T cell HTS,KLK7 act conf,EDANS interfere,others
Cc1nc2nc(-c3ccc(Cl)cc3)cn2nc1C,i,109,0,-3,53*,242,75*,79*,
CNS(=O)(=O)c1ccc2c3c(cccc13)C(=O)N2C,i,105,2,-2,35*,145,55*,66*,
CCN(CC(=O)Nc1ccccc1-c1ccccc1)Cc1nc2ccccc2c(=O)[nH]1,i,97,-4,-2,0,103,.,.,
O=C(CSc1ccc(Cl)cc1)NC1CCCC1,i,100,-1,-1,1,354,.,.,
COc1ccc2cc3cc(C(=O)NCCC(C)C)oc3nc2c1,?,99,4,-2,-15,199,.,.,
O=C(Cn1nc(-c2ccccc2)ccc1=O)NCCc1cccc(F)c1,.,.,.,.,1,.,.,.,
CCC(C)NC(=O)c1cc2cc3ccc(OC)cc3nc2o1 (stereo unspecified),i,110,0,-5,40*,170,44*,63*,
COc1ccccc1-c1c(C)oc2cc(OC(=O)c3ccco3)ccc2c1=O,i,100,-1,-1,268*,179,376*,359*,
CCOc1ccc(-n2c(SCC(=O)Nc3ccc(S(=O)(=O)Nc4nccs4)cc3)nnc2-c2ccccc2)cc1,.,.,.,.,0,.,.,.,
COc1cccc(C(=O)N[C@H](C(=O)N2CCC[C@H]2C(=O)NC2CCCC2)C2CCCCC2)c1,.,.,.,.,0,.,.,.,
CC(=O)Nc1ccc(NC(=O)CSc2nnc(NC(=O)C3CC(=O)N(c4ccc(F)cc4)C3)s2)cc1 (stereo unspecified),i,89,2,-2,1,226,.,.,
O=C(CCNC(=O)N1CC(=O)Nc2ccccc21)Nc1ccc(Cl)cc1,i,94,-4,-4,0,277,.,.,
Cc1cc(OC(C)C(=O)NCc2ccccn2)c2c(C)cc(=O)oc2c1 (stereo unspecified),i,95,-2,5,14*,i,11,12*,
O=C(NCc1ccco1)c1cc2cc3ccc(Cl)cc3nc2o1,i,79,9,0,1,234,.,.,
CC(C)(C)CC(=O)Nc1ccc(-c2cn3cccnc3n2)cc1,i,108,2,-5,74*,80,66*,65*,
NC(=O)COc1ccc2cc(-c3ccccc3)c(=O)oc2c1,i,113,3,-5,59*,466,63*,64*,
Cc1c(C)c2c(OCC(=O)N[C@@H](CC(C)C)C(=O)O)cc3c(c2oc1=O)CCC(C)(C)O3,?,94,4,2,45*,154,41*,27*,EDANS interf=>70
COC(=O)[C@]12C[C@H](CC(=O)NCc3ccc(C)o3)C(=O)N(CCC3=CCCCC3)C1=C[C@H](C1CCCC1)O[C@@H]2C,.,.,.,.,0,.,.,.,
CC(=O)CC[C@@H]1CC[C@]2(CCCN(C(=O)C3CCCC3)C2)O1,.,.,.,.,0,.,.,.,
CN(C)CCNc1oc(-c2ccccc2F)nc1C#N,i,93,9,2,57*,236,30*,33*,
NC(=O)c1c(NC(=O)c2ccncc2)sc2c1CCCC2,i,103,-2,1,0,190,.,.,
COc1ccc2cc3cc(C(=O)NCc4ccco4)oc3nc2c1,i,100,4,-3,49*,707,-43,-26,
O=C1c2ccccc2NC(c2cccc(F)c2)N1Cc1ccco1 (stereo unspecified),i,122,3,-2,22*,362,-3,-8,
CCOC(=O)C1=C(CSc2nc(-c3ccccc3)ccc2C#N)OC(N)=C(C#N)C1c1ccccc1 (stereo unspecified),i,101,0,-4,470*,339,585*,566*,
C[C@H](NC(=O)c1cc2c(cn1)[nH]c1ccccc12)C(=O)O,i,92,-1,-4,18*,122,9,7.4*,
SMILES,Rce1 inh,CR mimetic SO,V-ATPase pH,MIN6 prolif,KLK7 zymogen act,T cell HTS,KLK7 act conf,EDANS interfere,others
CC(=O)Oc1ccc2c(C)c(CC(=O)N3CCN(C(=O)C4COc5ccccc5O4)CC3)c(=O)oc2c1C (stereo unspecified),i,85,1,-5,155*,373,344*,368*,
CC(=O)Oc1ccc(-c2cc3c(OC(C)=O)cc(OC(C)=O)cc3oc2=O)cc1,i,110,1,-2,80*,396,63*,72*,
O=C(c1ccc(Cl)cc1)C1CCN(C(=O)c2ccccc2F)CC1,.,.,0,.,0,.,.,.,
COc1ccc(N(CC(=O)Nc2cccc(C(=O)O)c2)S(=O)(=O)c2c(C)noc2C)cc1,.,90,-2,-2,17*,276,-1,0,
COc1ccc(OC)c(/C=N/NC(=O)c2cc[n+](Cc3ccccc3)cc2)c1,i,95,-2,-1,45*,172,79*,81*,
CCOC(=O)CSc1nnc(-c2ccco2)n1-c1ccc(C)cc1,i,102,4,2,0,415,.,.,
COc1ccccc1Oc1coc2c(CN3CCN(C)CC3)c(O)ccc2c1=O,i,96,11,-4,74*,393,74*,78*,
COc1ccc(-n2nc(C(=O)NCC(=O)Nc3ccc(F)cc3)c3ccccc3c2=O)cc1,i,109,-1,0,1,180,.,.,
CS(=O)(=O)c1ccc(-c2sc3cc4c(cc3c2C(=O)NN2CCOCC2)OCO4)cc1,.,132,2,-4,43*,384,35*,28*,EDANS interf=>70
COC(=O)c1cc2c(c3c4cc(OC)ccc4n(S(=O)(=O)c4cccc(C)c4)c13)C(=O)N(Cc1ccccc1OC)C2,.,.,.,.,-2,.,.,.,
CC1CCCCC1NC(=O)CN1C(=O)c2cccc(N)c2C1=O (stereo unspecified),i,.,-3,.,34*,.,78*,70*,
CCCCn1nc(C(=O)Oc2ccc3c(C)cc(=O)oc3c2)c2ccccc2c1=O,i,111,1,-1,45*,160,64*,69*,
CN(C(=O)COC(=O)CNC(=O)c1sc2ccccc2c1Cl)C1CCS(=O)(=O)C1 (stereo unspecified),.,100,-3,1,0,388,.,.,
Cc1cc(N(C(=O)c2ccco2)C(C(=O)NC2CCCCC2)c2ccccc2)ccc1-n1cnnn1 (stereo unspecified),i,80,6,-2,1,440,.,.,
C[C@@H]1[C@@H](O)C[C@@]2(C[C@H](O)c3ccccc3O2)O[C@H]1c1ccccc1,.,.,.,.,0,.,.,.,
Cn1c(/C=C/c2ccccc2)nc2ccccc21,?,107,2,-5,7,363,.,.,
O=C(/C=C/[C@H]1O[C@@H](n2cnc3c(NC(=O)c4ccccc4)ncnc32)[C@H](O)[C@@H]1O)NCC(c1ccccc1)c1ccccc1,.,.,.,.,1,.,.,.,
CCOC(=O)c1[nH]c2ccc(OC)cc2c1NC(=O)CCN1CCSCC1,i,91,-2,1,17*,134,11,10*,
COc1ccc(NC(=O)c2cc(-c3ccco3)on2)cc1OC,i,94,0,0,55*,439,20*,4.8*,EDANS interf=i
